Consider 27 compounds from ChEMBL document CHEMBL1933063, “Investigation of chalcones and benzochalcones as inhibitors of breast cancer resistance protein” (Bioorg Med Chem, 2012).

pIC50: −log10 of the molar value. Active and inactive are the calls of the source. The rule behind the calls is not given here.

Data set [1] concerns the target T1, Broad substrate specificity ATP-binding cassette transporter ABCG2 (Homo sapiens, UniProt Q9UNQ0).
T1 sequence (Q9UNQ0 whole entry): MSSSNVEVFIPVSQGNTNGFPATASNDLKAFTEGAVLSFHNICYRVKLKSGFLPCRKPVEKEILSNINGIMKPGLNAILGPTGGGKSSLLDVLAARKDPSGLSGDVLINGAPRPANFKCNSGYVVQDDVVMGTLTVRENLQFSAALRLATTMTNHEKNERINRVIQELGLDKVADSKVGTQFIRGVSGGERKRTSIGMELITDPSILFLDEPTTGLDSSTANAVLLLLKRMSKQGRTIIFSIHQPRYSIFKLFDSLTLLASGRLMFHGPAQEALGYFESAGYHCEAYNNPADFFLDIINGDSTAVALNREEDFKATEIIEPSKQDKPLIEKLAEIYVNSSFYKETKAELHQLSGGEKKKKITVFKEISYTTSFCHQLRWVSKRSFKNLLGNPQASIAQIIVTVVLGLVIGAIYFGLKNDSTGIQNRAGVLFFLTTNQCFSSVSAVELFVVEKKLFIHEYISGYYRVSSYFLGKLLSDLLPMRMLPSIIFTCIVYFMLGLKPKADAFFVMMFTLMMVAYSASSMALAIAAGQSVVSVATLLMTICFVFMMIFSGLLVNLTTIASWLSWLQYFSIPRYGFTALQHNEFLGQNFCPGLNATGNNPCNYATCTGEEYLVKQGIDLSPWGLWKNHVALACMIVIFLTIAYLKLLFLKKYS
Description: Inhibition of BCRP in human MCF7/MX cells assessed as Hoechst 33342 accumulation preincubated for 30 mins by Fluorometry. The data set is classed as cell-based. The settings on record: for pIC50: read-out: IC50; for IC50: mcf7/mx. The procedure, abridged: (§1)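 Cells washed three times in Krebs-HEPES buffer, about 20,000 per well, preincubated with test compound at varied concentrations for 30 min at 37 °C, 5% CO2. Hoechst 33342 then added (final 1 µM). Fluorescence (ex 355, em 460 nm) read every 60 s up to 120 min at 37 °C. KHB background subtracted, 100–109 min mean plotted, four-parameter logistic fit; ≥3 independent experiments.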

For data set [2], the target named is T1, Broad substrate specificity ATP-binding cassette transporter ABCG2. Description: Inhibition of human BCRP expressed in MDCK2 cells assessed as Hoechst 33342 accumulation preincubated for 30 mins by fluorimetry. It counts as cell-based, MDCK-II. As to conditions: for pIC50: read-out: IC50; for IC50: mdck-ii. The procedure, abridged:
as §1

Data set [3] addresses Multidrug resistance-associated protein 1 (Homo sapiens, UniProt P33527). Description: Inhibition of MRP1 overexpressed in human 2008 MRP1 cells assessed as calcein AM accumulation at 10 uM by fluorimetry. The settings on record: human, 2008, 10 µM. The data set is classed as cell-based. A digest of the protocol: (§2)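 Calcein AM accumulation in A2780adr (P-gp) or 2008 MRP1 cells. Cells washed in Krebs-HEPES buffer, about 30,000 per well, preincubated 30 min with compound at 10 µM final. Calcein AM then added. Fluorescence (ex 485, em 520 nm) read every 60 s up to 90 min at 37 °C. Expressed as percent of vehicle control; n = 3.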

Data set [4] has as its system MDCK-II. Description: Potentiation of SN-38 anticancer activity against MDCK2 cells expressing human BCRP after 72 hrs by MTT assay. It counts as functional, cell-based. The settings on record: Canis lupus familiaris. A digest of the protocol: (§3)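 Cells seeded (1250/well MDCK, 10,000/well MCF-7) and left 6 h at 37 °C, 5% CO2. Mitoxantrone or SN-38 dose range added with or without three concentrations of modulator, then 72 h incubation. MTT added for 1 h, cells lysed in DMSO, absorbance read at 544 nm minus 710 nm. EC50 derived; parental cells as controls; three independent experiments.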

The target of data set [5] is ATP-dependent translocase ABCB1 (Homo sapiens, UniProt P08183). Description: Inhibition of MDR1 in human A2780adr cells assessed as calcein AM accumulation at 10 uM by fluorimetry. It counts as cell-based. As to conditions: a2780 adr. The procedure, abridged:
as §2

Data set [6] relates to MCF7/MX. The data set is described as follows: Potentiation of mitoxantrone anticancer activity against human MCF7/MX cells at 1 uM after 72 hrs by MTT assay. The data set is classed as functional, cell-based. A digest of the protocol: as §3
Data set [7] concerns MCF7/MX. The data set is described as follows: Potentiation of mitoxantrone anticancer activity against human MCF7/MX cells at 3 uM after 72 hrs by MTT assay. The data set is classed as functional, cell-based. A digest of the protocol:
as §3

Data set [8] deals with MCF7/MX. Description: Potentiation of mitoxantrone anticancer activity against human MCF7/MX cells at 5 uM after 72 hrs by MTT assay. It counts as functional, cell-based. A digest of the protocol:
as §3

Chain of ATP-dependent translocase ABCB1 (P08183 whole entry): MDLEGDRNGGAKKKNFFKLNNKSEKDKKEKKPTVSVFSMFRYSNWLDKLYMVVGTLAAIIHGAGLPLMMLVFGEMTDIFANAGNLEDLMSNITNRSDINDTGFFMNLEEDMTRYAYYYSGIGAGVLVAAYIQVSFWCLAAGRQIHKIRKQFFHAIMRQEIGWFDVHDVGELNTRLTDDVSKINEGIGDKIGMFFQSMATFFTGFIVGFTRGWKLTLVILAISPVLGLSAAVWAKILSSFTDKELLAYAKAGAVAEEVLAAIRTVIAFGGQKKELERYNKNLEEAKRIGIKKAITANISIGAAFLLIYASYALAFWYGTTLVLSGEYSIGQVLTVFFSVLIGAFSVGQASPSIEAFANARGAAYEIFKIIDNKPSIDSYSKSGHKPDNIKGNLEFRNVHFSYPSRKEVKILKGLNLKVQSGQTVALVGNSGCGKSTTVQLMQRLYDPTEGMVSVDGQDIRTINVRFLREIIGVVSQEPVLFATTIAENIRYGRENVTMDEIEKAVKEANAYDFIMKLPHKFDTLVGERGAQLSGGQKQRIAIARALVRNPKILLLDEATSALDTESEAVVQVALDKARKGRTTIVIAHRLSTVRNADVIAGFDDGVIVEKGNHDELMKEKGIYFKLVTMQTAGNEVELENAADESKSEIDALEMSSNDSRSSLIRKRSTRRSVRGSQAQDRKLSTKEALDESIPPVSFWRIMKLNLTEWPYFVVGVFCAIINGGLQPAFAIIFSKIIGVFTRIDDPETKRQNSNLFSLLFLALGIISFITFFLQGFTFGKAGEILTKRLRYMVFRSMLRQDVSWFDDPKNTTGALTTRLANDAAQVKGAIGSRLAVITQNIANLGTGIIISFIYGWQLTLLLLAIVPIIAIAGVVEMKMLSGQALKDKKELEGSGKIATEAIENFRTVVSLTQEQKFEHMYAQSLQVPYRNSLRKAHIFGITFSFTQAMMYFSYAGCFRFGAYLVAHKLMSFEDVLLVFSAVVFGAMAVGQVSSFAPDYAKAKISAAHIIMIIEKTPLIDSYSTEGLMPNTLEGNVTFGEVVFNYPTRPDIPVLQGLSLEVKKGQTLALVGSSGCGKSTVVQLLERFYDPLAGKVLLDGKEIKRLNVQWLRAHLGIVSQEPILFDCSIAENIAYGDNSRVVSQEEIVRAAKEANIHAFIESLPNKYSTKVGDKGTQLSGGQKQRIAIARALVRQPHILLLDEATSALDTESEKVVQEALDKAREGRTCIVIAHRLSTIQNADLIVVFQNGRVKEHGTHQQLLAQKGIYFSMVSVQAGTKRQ
Chain of Multidrug resistance-associated protein 1 (P33527 whole entry): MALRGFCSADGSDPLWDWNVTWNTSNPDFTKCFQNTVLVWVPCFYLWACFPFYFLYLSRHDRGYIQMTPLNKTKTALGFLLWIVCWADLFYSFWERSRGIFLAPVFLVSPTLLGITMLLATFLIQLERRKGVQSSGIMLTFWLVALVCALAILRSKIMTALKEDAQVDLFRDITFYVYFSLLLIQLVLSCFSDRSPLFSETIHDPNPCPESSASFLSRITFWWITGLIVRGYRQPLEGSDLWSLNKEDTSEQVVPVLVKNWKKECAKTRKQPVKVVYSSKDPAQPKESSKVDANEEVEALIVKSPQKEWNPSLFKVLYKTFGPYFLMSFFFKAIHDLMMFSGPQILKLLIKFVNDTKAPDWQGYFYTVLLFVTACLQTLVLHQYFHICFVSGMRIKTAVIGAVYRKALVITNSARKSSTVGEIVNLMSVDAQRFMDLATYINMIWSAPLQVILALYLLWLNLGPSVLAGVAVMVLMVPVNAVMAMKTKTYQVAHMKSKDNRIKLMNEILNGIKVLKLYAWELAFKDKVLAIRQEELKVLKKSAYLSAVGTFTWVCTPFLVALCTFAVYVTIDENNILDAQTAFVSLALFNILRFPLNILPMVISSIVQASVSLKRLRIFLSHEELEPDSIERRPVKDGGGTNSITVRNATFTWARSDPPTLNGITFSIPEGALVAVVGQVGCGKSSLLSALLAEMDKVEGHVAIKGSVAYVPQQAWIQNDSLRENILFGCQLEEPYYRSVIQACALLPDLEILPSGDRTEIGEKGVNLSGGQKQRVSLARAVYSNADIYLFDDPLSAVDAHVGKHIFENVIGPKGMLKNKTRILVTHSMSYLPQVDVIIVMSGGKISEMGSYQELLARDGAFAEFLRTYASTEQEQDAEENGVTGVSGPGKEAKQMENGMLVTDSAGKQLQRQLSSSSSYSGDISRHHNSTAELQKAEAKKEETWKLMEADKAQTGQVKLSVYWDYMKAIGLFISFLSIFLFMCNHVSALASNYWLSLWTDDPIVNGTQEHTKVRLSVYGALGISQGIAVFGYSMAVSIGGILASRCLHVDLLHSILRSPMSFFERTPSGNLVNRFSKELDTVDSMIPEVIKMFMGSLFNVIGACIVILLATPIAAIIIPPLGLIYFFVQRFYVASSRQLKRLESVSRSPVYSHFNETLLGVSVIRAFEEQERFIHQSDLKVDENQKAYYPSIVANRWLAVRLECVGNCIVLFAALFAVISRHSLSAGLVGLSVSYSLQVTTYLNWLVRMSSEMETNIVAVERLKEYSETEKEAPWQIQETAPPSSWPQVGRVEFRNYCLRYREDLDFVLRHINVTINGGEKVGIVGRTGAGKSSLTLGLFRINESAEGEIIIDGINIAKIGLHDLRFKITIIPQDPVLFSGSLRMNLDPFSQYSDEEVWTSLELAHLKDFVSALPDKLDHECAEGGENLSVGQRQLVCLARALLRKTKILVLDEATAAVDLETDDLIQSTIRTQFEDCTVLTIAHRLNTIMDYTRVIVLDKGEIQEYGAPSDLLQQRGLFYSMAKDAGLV

On to `COc1ccc(/C=C/C(=O)c2c(O)ccc3ccccc23)cc1OC`, for which the figures for the pIC50 in data set [1] and in data set [2] were 5.74 and 6.14, respectively. Also, the “inhibition (INH)” value in data set [3] is given as “Not Active”; in data set [5], “Active”. The Activity entry in data set [4] is “Dose-dependent effect”.
With `COc1cc(O)c(C(=O)/C=C/c2ccc(OC)c(OC)c2)c(OC)c1`, the pIC50 in data set [1] was 6.12; in data set [2], 6.28. Further, the result in data set [6], in data set [7] and in data set [8] was Active. In addition, the results for the “inhibition (INH)” value in data set [3] and in data set [5] were “Not Active” and “Active”, respectively.
Turning to `O=C(/C=C/c1ccccc1)c1ccccc1O` [2'-HYDROXYCHALCONE], the IC50 result in data set [1] and in data set [2] was “Not Active” in each case. Also, the “inhibition (INH)” value is reported as “Not Active” in data set [3] and “Active” in data set [5].
Consider `COc1ccc(/C=C/C(=O)c2ccccc2O)cc1`, for which the IC50 result in data set [1] and in data set [2] was “Not Active” each time. The “inhibition (INH)” value is reported as “Not Active” in data set [3] and “Active” in data set [5].
For `COc1ccc(C(=O)/C=C/c2ccc(OC)c(OC)c2)c(O)c1`, the figures for the pIC50 in data set [1] and in data set [2] were 5.66 and 5.97, respectively. Moreover, the results for the “inhibition (INH)” value in data set [3] and in data set [5] were “Not Active” and “Active”, respectively.
Regarding `O=C(/C=C/c1ccc(Cl)cc1)c1ccc2ccccc2c1O`, the IC50 entry in data set [1] and in data set [2] was “Not Active” each time. The “inhibition (INH)” value is “Not Active” in data set [3] and “Active” in data set [5].
For `O=C(/C=C/c1ccc(Cl)cc1)c1c(O)ccc2ccccc12`, the IC50 entry in data set [1] and in data set [2] was “Not Active” in each case. For the same compound, the “inhibition (INH)” value in data set [3] is “Not Active”; in data set [5], “Active”.
`O=C(/C=C/c1ccccc1)c1ccc2ccccc2c1O`: the pIC50 in data set [1] was 4.61; in data set [2] it was 5.03. Moreover, the “inhibition (INH)” value in data set [3] was “Not Active”; in data set [5] it was “Active”.
The matching figures for `COc1ccc(C(=O)/C=C/c2ccc(Cl)cc2)cc1OC`: 5.57, 5.76, “Not Active” and “Active”.
The matching figures for `COc1ccc(/C=C/C(=O)c2ccc3ccccc3c2O)cc1OC`: 5.60, 5.71, “Not Active” and “Active”.
For `COc1ccc(C(=O)/C=C/c2ccc(Cl)cc2)c(O)c1`, the results for the pIC50 in data set [1] and in data set [2] were 4.87 and 4.97, respectively. Besides, the “inhibition (INH)” value in data set [3] is on record as “Not Active”; in data set [5], “Active”.
The like results for `COc1ccc(/C=C/C(=O)c2ccc(OC)cc2O)cc1` were, in that order, 5.38, 5.66, “Not Active” and “Active”.
The like results for `COc1cccc(/C=C/C(=O)c2c(O)ccc3ccccc23)c1` were, in that order, 5.71, 5.71, “Not Active” and “Active”.
The matching figures for `COc1cccc(/C=C/C(=O)c2ccc3ccccc3c2O)c1`: 4.92, 5.25, “Not Active” and “Active”.
As for `O=C(/C=C/c1ccc(Cl)cc1)c1ccc(O)cc1O`, the pIC50 is 5.22 in data set [1] and 5.20 in data set [2]. For the same compound, the figures for the “inhibition (INH)” value in data set [3] and in data set [5] were “Not Active” and “Active”, respectively.
On to `COc1cc(OO)ccc1C(=O)/C=C/c1ccc(Cl)c(Cl)c1`, for which the IC50 entry in data set [1] and in data set [2] was “Not Active” each time. The “inhibition (INH)” value in data set [3] is given as “Not Active”; in data set [5], “Active”.
Turning to `COc1cccc(/C=C/C(=O)c2ccc(O)cc2O)c1`, the negative-log IC50 (pIC50) is 5.55 in data set [1] and 5.71 in data set [2]. The “inhibition (INH)” value in data set [3] is on record as “Not Active”; in data set [5], “Active”.
On to `O=C(/C=C/c1ccccc1Cl)c1ccc2ccccc2c1O`, for which the IC50 result in data set [1] and in data set [2] was “Not Active” throughout. For the same compound, the “inhibition (INH)” value is given as “Not Active” in data set [3] and “Active” in data set [5].
As to `COc1ccc(C(=O)/C=C/c2ccccc2Cl)c(OC)c1`, the pIC50 in data set [1] was 5.50; in data set [2], 5.58. Further, the entries for the “inhibition (INH)” value in data set [3] and in data set [5] were “Not Active” and “Active”, respectively.
Consider `COc1ccc(/C=C/C(=O)c2ccc(OC)cc2OC)cc1` [METOCHALCONE], for which the pIC50 was 5.63 in data set [1] and 5.72 in data set [2]. Also, the “inhibition (INH)” value in data set [3] was “Not Active”; in data set [5], “Active”.
The matching figures for `COc1ccc(/C=C/C(=O)c2ccc(O)cc2O)cc1OC`: 6.03, 6.07, “Not Active” and “Active”.
`O=C(/C=C/c1ccccc1)c1c(O)ccc2ccccc12`: the pIC50 in data set [1] was 5.56; in data set [2] it was 5.59. Moreover, the “inhibition (INH)” value in data set [3] is reported as “Not Active”; in data set [5], “Active”.
With `COc1ccc(/C=C/C(=O)c2ccc(O)cc2O)cc1`, the pIC50 in data set [1] is 4.48; in data set [2] it was 4.92. Moreover, the “inhibition (INH)” value was “Not Active” in data set [3] and “Active” in data set [5].
In the case of `O=C(/C=C/c1ccccc1)c1ccc(O)cc1O` [2',4'-DIHYDROXYCHALCONE], the IC50 entry in data set [1] and in data set [2] was “Not Active” each time. For the same compound, the “inhibition (INH)” value is reported as “Not Active” in data set [3] and “Active” in data set [5].
On to `COc1ccc(/C=C/C(=O)c2c(O)ccc3ccccc23)cc1`, for which the pIC50 in data set [1] was 5.42; in data set [2], 5.54. For the same compound, the results for the “inhibition (INH)” value in data set [3] and in data set [5] were “Not Active” and “Active”, respectively.
The matching figures for `COc1ccc(/C=C/C(=O)c2ccc3ccccc3c2O)cc1`: 4.77, 5.01, “Not Active” and “Active”.
`O=C(/C=C/c1ccccc1Cl)c1c(O)ccc2ccccc12`: the pIC50 in data set [1] was 5.28; in data set [2], 5.25. Moreover, the “inhibition (INH)” value is “Not Active” in data set [3] and “Active” in data set [5].
